Data from the EternaBench riboswitch data.

Test system: MS2 coat protein
Assay: apparent Kd, MS2 coat protein; higher = weaker binding; RNA-MaP array; FMN 200 µM where present
Outline: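 The titrant was SNAP-549-labelled MS2 coat protein, run from 0.7 or 1.5 nM in doubling steps to 3 µM. It was applied to designs transcribed by stalled E. coli RNA polymerase on Illumina sequencing-chip clusters, without ligand first and then with constant ligand, in 100 mM Tris-HCl pH 7.5, 80 mM KCl, 4 mM MgCl2, BSA, DTT, yeast tRNA and Tween-20. The apparent Kd is the median of filtered per-cluster binding-curve fits, with green signal normalised to red-channel RNA signal and control-cluster median Fmax.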

[1] = designed as: ON switch for flavin mononucleotide, no ligand
[2] = ligand present: flavin mononucleotide, designed as: ON switch for flavin mononucleotide
[3] = designed as: OFF switch for flavin mononucleotide, no ligand
[4] = ligand present: flavin mononucleotide, designed as: OFF switch for flavin mononucleotide

| Sequence | apparent Kd [1] | apparent Kd [2] | apparent Kd [3] | apparent Kd [4] |
| --- | --- | --- | --- | --- |
| GAGUAGUUAAAAGGAUAUUGAUUAUUGUAGGAUCAAGAAGGUUUUAACAUGAGGAUCACCCAUGUAGGACUAUUCCUGUGAAAA | 15.6 nM | 12.7 nM |  |  |
| UGAUAGGACAGAGGAUAUACGGAUAGGAUCUACUAUCCUCCUUUAAUAACAUGAGGAUCACCCAUGUAGAAGGCUGUCCUAUCU |  |  | 15.3 nM | 24.2 nM |
| UGAUAGGACAGAGGAUAUACGUGCUAGAGAUACUAGCUAAUAAUCCUUACAUGAGGAUCACCCAUGUAGAAGGCUGUCCUAUCU |  |  | 19.5 nM | 45.5 nM |
| GAGUGACAUGAGGAUCACCCAUGUGAGGAUAUCGGCCGGACCUUGUUAGCUUCCGCCGCGAGAAGGCACAUCGG |  |  | 71.8 nM | 157 nM |
| CCCGGGUUUGUGAGGAUAUGCCCGGGUAAACCCGGGUAGAAGGCACAUGAGGAUCACCCAUGUAAGGGCCCGGG |  |  | 16.7 nM | 17 nM |
| AAAUUUAACGAAGGAUAUGCUUACAUGAGGAUCACCCAUGUGUGCCUUGUGUUGCUGAUUAGGUUGCAGAAGGUCGUAUACAUA |  |  | 124 nM | 684 nM |
| AGGAUAAGAAGAACUAUCCAUUGUACAGAAGGCCAACAUGAGGAUCACCCAUGUAAGAAAAGGAUGGAGGAUAUGUAUAGGGCC | 37.3 nM | 19.8 nM |  |  |
| CCCUACGUUUCGUAGCAGUGUCAUCGAGAAGGCCCUGACAUGAGGAUCACCCAUGUUGUUACAUGGGAGGAUAUCGAUGAUCCC | 18.6 nM | 5.47 nM |  |  |
| AUAAAAGUAGGAUAUUGACUGAUCGACAUGAGGAUCACCCAUGUGGUGCUGUGCGGUAUUCAAGAAGGGCUAAAAU |  |  | 21.8 nM | 32.2 nM |
| AUUGUUAAGGUAGGAUAUAGUAAAAUGAUUUAAUUAGAAGGAUCUCACAUGAGGAUCACCCAUGUAAUAGGAUUACCCAUGUAU |  |  | 32.8 nM | 23.6 nM |
| AGUCCACAUGAGGAUCACCCAUGUCUGGAGAAGACAGGAUAUAAGGAAAAAAAAAAAAACUUAGAAGGGUCAAAAA | 128 nM | 69.7 nM |  |  |
| UGGUUGUGAGGAUAUACGUUUUUUAACUUUUGUUUUAUAUUGUAGAAGGCACAUGAGGAUCACCCAUGUUACGU |  |  | 22.9 nM | 30.8 nM |
| GGAUGACAAAGUCAUCCAUUACGAACAUGAGGAUCACCCAUGUAGGAUAUGCUACUCAAAGAGUAGCAGAAGGACAUGUGUCUU |  |  | 31.2 nM | 149 nM |
| AUAGGCCUAGGAUAUACAUGAGGAUCACCCAUGUUAAUAAUUCGAUCAUGAUAAACGUGUAGAAGGAGGAAUAA |  |  | 32.9 nM | 36.9 nM |
| UUUUAACAUGAGGAUCACCCAUGUGAGGAUAUCGAAAUUUAUAUUAAUAUUUUUAUAACGAGAAGGCACAUUUU |  |  | 70.1 nM | 75.2 nM |
| AGCAAAUCAGGAUAUGUACUGGACGACAUGAGGAUCACCCAUGUGAUUCAGUGCGCGAGAACAGAAGGGAUUCGCU |  |  | 17.4 nM | 42.8 nM |
| GGAAAGUGAGGAUAUGCAUAACAAACACAAACACAAACAAAGCAGAAGGCACAUGAGGAUCACCCAUGUAAACA |  |  | 21.1 nM | 18.1 nM |
| CUGAGUAGUCAGGAUAUGUGGUACAAAAGUACUGCAGAAGGGAUUACAUGAGGAUCACCCAUGUUUACUUCAUG |  |  | 47.4 nM | 242 nM |
| UUUGAUUAAGUGAGGAUAUACUGUUUGUAUUGAUUGUAGAAGGUACAUGAGGAUCACCCAUGUUUAGUAUUUAU |  |  | 20.5 nM | 20 nM |
| GUCGGAAACGACAAUGAUAGGACUGAGGAUAUACAUAAGUUAGUCCACACAUGAGGAUCACCCAUGUAGAAGGCAGUCCUAUCU |  |  | 29.5 nM | 357 nM |
| GGGCUUUGGGAGAAGGUACAUUAAAUUAGUUUAACAUGAGGAUCACCCAUGUAAGGAUAUCCCAUCUUGUAUUAUGGUACAGCC |  |  | 12.8 nM | 12.8 nM |
| CGAUGGCAUGUAGGAUAUCGAGCUCAAAGAGCUCGAGAAGGACAUGAGGAUCACCCAUGUCCUCACAGACAGUGAGGGCUAUCG |  |  | 22.3 nM | 54.7 nM |
| AAAAUGUAAGGAUAUAGCCGGAACCCAGGGUUUGGACCCGGCUAGAAGGUACAUGAGGAUCACCCAUGUAAGAA |  |  | 17.2 nM | 22.8 nM |
| GUGGUCAGACAUGAGGAUCACCCAUGUGGAAUAAAUAACAGACAGGAUAUUAAAUAUAGGAUAUAUAAGAAGGGUCGAUUGGUG | 91.1 nM | 91.6 nM |  |  |

| Sequence | apparent Kd [1] | apparent Kd [2] | apparent Kd [3] | apparent Kd [4] |
| --- | --- | --- | --- | --- |
| GCGUAUAUAAGAUUUAUUUAACAGUCAGAAGGUGAUAAUACGACAUGAGGAUCACCCAUGUAAUUCAAGGAUAUGAUCUUACGC | 133 nM | 65.7 nM |  |  |
| UUUACUUACGAAGGAUAUGGUUACAUGAGGAUCACCCAUGUAUGUAUAUUGAUCUAGUAUUUUAACCAGAAGGUCGUGAUUAUU |  |  | 31.8 nM | 46.9 nM |
| AAAACCUCAUGAGGAUAUCCAACAUGAGGAUCACCCAUGUUAGUCUCAGUACCAGGUACUAGAGAGGAGAAGGCAUGCCAGGGC | 78.6 nM | 27.5 nM |  |  |
| AUGCUAGUGUGAGGAUAUCAACAUGAGGAUCACCCAUGUUGGAAGUACACGACAUGCGGUACAUUUGAGAAGGUACAUUAGCAU |  |  | 58.2 nM | 108 nM |
| GGAUAGGACAGAGGAUAUACGUGCUAGAGAUACUACCAAAAUUUCCUCACAUGAGGAUCACCCAUGUAGAAGGCUGUCCUAUCG |  |  | 180 nM | 143 nM |
| AUAUCUAUGUAAGGAUAUAGAUGAUAUACGCCUCCGACAUGAGGAUCACCCAUGUUAUAUUUUGUCUAGAAGGUACAUUGUCGG | 168 nM | 170 nM |  |  |
| AGAUUUGUACAUGAGGAUCACCCAUGUUAAUAGGUGGUUGUCAGAAGGCAUUAAUAGAGAUUUAAUGAGGAUAUGAAUUAACAA | 903 nM | 593 nM |  |  |
| GUGCCUUGGGAGAAGGCCGUAUGCAAAGCAUACGGAGGAUAUCCAUACCGGAAACGGACAUGAGGAUCACCCAUGUGGCACAAA | 15.1 nM | 6.03 nM |  |  |
| AACAGUACAGGAUAUACAUGAGGAUCACCCAUGUGAUAUUUAAGUGGCGUACCACAAAGUAGAAGGGUACUGGA |  |  | 21.9 nM | 85.6 nM |
| GCGGCCAACGUAGGAUAUCUUCAGCCACAGCACAUUGCUGUACAUGAGGAUCACCCAUGUCCUGGAGAGAAGGACGGACGGCAG | 37.7 nM | 8.73 nM |  |  |
| AUUUGAAUCGUAGGAUAUCGCUUAAAUUUAACACGAGAAGGACGAACAUGAGGAUCACCCAUGUAUCAUGGUGUAGAUAAUUUG |  |  | 82.5 nM | 353 nM |
| CUAAAUCAUGUAGGAUAUCGAUUGCGUCGCGAUCGAGAAGGACAUGAGGAUCACCCAUGUCAGAACGUCUGCGUUCAGACGUUG |  |  | 48.5 nM | 361 nM |
| AGUCGGAGCAGAGGAUAUAUACAUGAGGAUCACCCAUGUGACUGACUACGCUAGAAAUAGCAUGUAUAGAAGGCUGCUCCGACA |  |  | 388 nM | 946 nM |
| CCGGAAACGGGUAGCUGACAUGAGGAUCACCCAUGUGAAUCACAGGAUAUGGAUCCUAAUUGGAUCCAGAAGGGUGUCAGCUAC | 1020 nM | 125 nM |  |  |
| AACCUCGGAGGAUAUACCUACCGAUUCACAAGUGUCACAUCACAUGAGGAUCACCCAUGUAGAAGGUCGAGGCG |  |  | 30 nM | 97.1 nM |
| ACUAGAUGCGUGCAAUAACACAUGAGGAUCACCCAUGUGACACAGGAUAUAACCAGAUCAGAAAGUUAGAAGGGUGAGCACGCA | 29.6 nM | 18.9 nM |  |  |
| AUGGGUGUACCUUCACAUGAGGAUCACCCAUGUACGGGUGCGCAGGAUAUCCCAAAAGUCAGUAAGGAGAAGGGCGUAUGCCUG |  |  | 312 nM | 306 nM |
| AUGAGUAAAGCAGGAUAUCUAUUGUCUCAGUAACAUGAGGAUCACCCAUGUAGAGAAGGGCUAAGUCUUACUCUUCGGAGAUGA |  |  | 12.3 nM | 13.4 nM |
| GUCGAGUGAGGAUAUGGUGAGUAGUGCCUGAGCGCUGCUCACCAGAAGGCACAUGAGGAUCACCCAUGUAUAAC |  |  | 23.7 nM | 41.7 nM |
| GUUAUGUCAGGAUAUGCUUAUGAUGAGUGCUCAGACAUGAUGCAGAAGGGACAUGAGGAUCACCCAUGUACUGA |  |  | 25.4 nM | 63.9 nM |
| UACUCAUGUGAGAAGGGACGUAUCUCCAUGAGGGUAGGGCUAUUAGAGAAGUCAGGAUAUCACAUGAGGAUCACCCAUGUGACG |  |  | 6.92 nM | 7.02 nM |
| GCACUUAGAGAUGAACCGUUACUAACAUGAGGAUCACCCAUGUAGGAUAUGCUAAUAGUAUUGAAGCAGAAGGACACUAAGUGC |  |  | 5.25 nM | 6.51 nM |
| UCGAGUCAUGAGAAGGACUGAUGUUACAUGAGGAUCACCCAUGUCAUGGGUAGGAUAUCAUUGACACGGCCGUACCUCUCUUAC | 355 nM | 78.2 nM |  |  |
| UGUGGGUCCGUUAGGAUAUUUACAGGCAUGCCUGUAAAGAAGGAACAUGAGGAUCACCCAUGUUUGACAAAUUU |  |  | 16.9 nM | 39.8 nM |
